The subject of assay [1] is Protein cereblon/Epidermal growth factor receptor (Homo sapiens), P00533+Q96SW2 [UNDEFINED MUTATION]. Description: Protac activity at CRBN/EGFR del19 mutant in human HCC827 cells assessed as induction of EGFR degradation at 33 nM measured after 24 hrs by Western blot analysis. In kind it is cell-based. Put shortly:
(§1)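 HCC827 cells seeded at 0.5–1 × 10⁶ per well, grown 24 h, then treated at the stated concentrations for 24 h. EGFR^del19 level by Western blot with anti-EGFR antibody and β-actin loading control.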
(In general: A western blot detects proteins with antibodies after separation by electrophoresis.)

The test system of a further assay is NCI-H1975. Description: Antiproliferative activity against human H1975 cells expressing EGFR L858R/T790M mutant assessed as cell growth inhibition measured after 72 hrs by MTT assay. In kind it is functional, cell-based. To be noted: NCI-H1975, 72 h. In a few lines: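 MTT assay on H1975 cells grown in RPMI-1640 with 10% heat-inactivated FBS and 1% penicillin-streptomycin at 37 °C and 5% CO₂. Cells were seeded at 3000–8000 per well and left 24 h, then exposed to a concentration series for 72 h. MTT (5 mg/mL stock in PBS) was added for 4 h, supernatant removed and formazan dissolved in DMSO. IC50 was fitted by nonlinear regression (log inhibitor vs response).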

Assay [2] deals with Protein cereblon/Epidermal growth factor receptor (Homo sapiens), P00533+Q96SW2 [UNDEFINED MUTATION]. Description: Protac activity at CRBN/EGFR del19 mutant in human HCC827 cells assessed as induction of EGFR degradation at 0.033 uM pretreated with EGFR inhibitor, F for 2 hrs followed by incubation with compound for 24 hrs by Western blot analysis. The class given is cell-based.
Sequence of Protein cereblon/Epidermal growth factor receptor (Homo sapiens), P00533+Q96SW2 [UNDEFINED MUTATION] (P00533 whole entry, looked up, stated change not applied): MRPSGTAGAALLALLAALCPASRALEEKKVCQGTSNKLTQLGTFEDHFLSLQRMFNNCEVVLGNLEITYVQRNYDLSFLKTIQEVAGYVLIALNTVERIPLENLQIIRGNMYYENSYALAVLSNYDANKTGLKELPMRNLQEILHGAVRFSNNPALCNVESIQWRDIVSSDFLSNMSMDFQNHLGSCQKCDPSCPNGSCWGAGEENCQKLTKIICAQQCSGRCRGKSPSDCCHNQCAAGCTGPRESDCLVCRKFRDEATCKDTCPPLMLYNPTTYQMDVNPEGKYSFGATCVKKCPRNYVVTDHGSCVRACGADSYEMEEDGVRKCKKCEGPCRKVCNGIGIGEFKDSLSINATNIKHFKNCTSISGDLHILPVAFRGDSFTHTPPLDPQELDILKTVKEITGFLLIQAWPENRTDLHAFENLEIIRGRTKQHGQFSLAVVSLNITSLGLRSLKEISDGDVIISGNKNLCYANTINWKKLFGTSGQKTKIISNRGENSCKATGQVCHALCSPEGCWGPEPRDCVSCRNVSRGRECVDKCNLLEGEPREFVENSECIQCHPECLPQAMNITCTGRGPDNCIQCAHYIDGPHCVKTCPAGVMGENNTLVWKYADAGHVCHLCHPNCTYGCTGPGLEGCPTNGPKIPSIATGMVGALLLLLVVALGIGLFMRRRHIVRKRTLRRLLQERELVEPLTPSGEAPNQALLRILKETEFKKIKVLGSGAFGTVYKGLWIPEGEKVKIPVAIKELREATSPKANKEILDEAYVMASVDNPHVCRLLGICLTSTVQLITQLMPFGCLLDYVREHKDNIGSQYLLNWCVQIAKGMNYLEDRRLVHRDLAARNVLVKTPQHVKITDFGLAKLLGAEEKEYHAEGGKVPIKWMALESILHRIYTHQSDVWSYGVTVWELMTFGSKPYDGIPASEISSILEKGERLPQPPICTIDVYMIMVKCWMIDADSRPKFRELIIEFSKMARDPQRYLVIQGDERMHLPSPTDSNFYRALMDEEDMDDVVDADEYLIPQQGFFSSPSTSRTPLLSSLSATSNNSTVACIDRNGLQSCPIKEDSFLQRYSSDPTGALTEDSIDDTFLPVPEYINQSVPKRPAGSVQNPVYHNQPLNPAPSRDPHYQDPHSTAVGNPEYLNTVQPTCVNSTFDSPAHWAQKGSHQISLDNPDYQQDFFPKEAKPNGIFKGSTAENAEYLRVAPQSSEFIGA
Sequence of Protein cereblon/Epidermal growth factor receptor (Homo sapiens), P00533+Q96SW2 [UNDEFINED MUTATION] (Q96SW2 whole entry, looked up, stated change not applied): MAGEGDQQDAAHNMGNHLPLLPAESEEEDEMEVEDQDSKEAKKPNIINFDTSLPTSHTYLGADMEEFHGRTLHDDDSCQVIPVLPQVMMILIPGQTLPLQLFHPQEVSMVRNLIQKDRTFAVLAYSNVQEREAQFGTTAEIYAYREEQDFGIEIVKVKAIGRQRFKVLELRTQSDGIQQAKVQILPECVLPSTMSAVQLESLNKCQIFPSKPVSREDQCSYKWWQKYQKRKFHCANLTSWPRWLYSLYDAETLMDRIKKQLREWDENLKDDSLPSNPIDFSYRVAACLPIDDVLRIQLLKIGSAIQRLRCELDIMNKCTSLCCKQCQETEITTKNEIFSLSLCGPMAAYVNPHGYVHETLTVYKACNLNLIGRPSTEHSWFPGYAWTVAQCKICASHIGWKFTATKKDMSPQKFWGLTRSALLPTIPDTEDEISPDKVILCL

The test system is the same in assay [3]. Description: Protac activity at CRBN/EGFR del19 mutant in human HCC827 cells assessed as induction of EGFR degradation at 0.033 uM pretreated with proteasome inhibitor, MG132 for 2 hrs followed by incubation with compound for 24 hrs by Western blot analysis. The class given is cell-based.
Another assay relates to HepG2. The assay is described as follows: Antiproliferative activity against human HepG2 cells expressing VEGFR2 assessed as cell growth inhibition measured after 72 hrs by MTT assay. In kind it is functional, cell-based. The conditions noted are these: HepG2, 72 h. Put shortly: (§2)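 Cells were seeded at 3000–8000/well and allowed 24 h, then exposed to serial compound concentrations for 72 h. MTT (5 mg/mL stock in PBS) was added for 4 h, supernatant removed and DMSO added. IC50, defined as 50% growth inhibition, was derived by nonlinear regression (log inhibitor vs response).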
(Tetrazolium dyes change colour on reduction, which living cells bring about.)

Assay [4] deals with Protein cereblon/Epidermal growth factor receptor (Homo sapiens), P00533+Q96SW2 [UNDEFINED MUTATION]. Description: Protac activity at CRBN/EGFR del19 mutant in human HCC827 cells assessed as maximal induction of EGFR degradation at 33 nM measured after 48 hrs by Western blot analysis. In kind it is cell-based. Put shortly:
(§3)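 HCC827 cells seeded at 0.5–1 × 10⁶ per well, then treated at the stated concentrations for 48 h. EGFR by Western blot; n = 3. DC₅₀ (concentration giving 50% EGFR loss) by nonlinear regression, log(inhibitor) vs response.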

Assay [5] deals with T1, Protein cereblon/Epidermal growth factor receptor (Homo sapiens, UniProt P00533+Q96SW2). The assay is described as follows: Protac activity at CRBN/EGFR in human A431 cells assessed as induction of degradation of EGFR at 0.1 to 3.3 uM incubated for 48 hrs by Western blot analysis. In kind it is cell-based. To be noted: A-431, dose 0.1-3.3 µM.
Assay [6] relates to Protein cereblon/Epidermal growth factor receptor (Homo sapiens), P00533+Q96SW2 [UNDEFINED MUTATION]. The assay is described as follows: Protac activity at CRBN/EGFR del19 mutant in human HCC827 cells assessed as induction of EGFR degradation at 0.033 uM pretreated with CRBN ligand, lenalidomide for 2 hrs followed by incubation with compound for 24 hrs by Western blot analysis. In kind it is cell-based.

The target in assay [7] is T1, Protein cereblon/Epidermal growth factor receptor. Description: Protac activity at CRBN/EGFR del19 mutant in human HCC827 cells assessed as induction of EGFR degradation measured after 48 hrs by Western blot analysis. The class given is cell-based. In a few lines: as §3
Target sequence in this assay (P00533 whole entry, looked up, stated change not applied): as the sequence (P00533 whole entry, looked up, stated change not applied) above
Target sequence in this assay (Q96SW2 whole entry, looked up, stated change not applied): as the sequence (Q96SW2 whole entry, looked up, stated change not applied) above
The test system of another assay is HCC827. Description: Antiproliferative activity against human HCC827 cells expressing EGFR del19 mutant assessed as cell growth inhibition measured after 72 hrs by MTT assay. To be noted: HCC827, 72 h. The class given is functional, cell-based. In a few lines: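 HCC827 cells were kept in RPMI-1640 with 10% heat-inactivated FBS, 1% sodium pyruvate, 1% glutamine and 1% penicillin-streptomycin at 37 °C and 5% CO₂, seeded at 3000–8000/well and rested 24 h. Compounds were applied as a concentration series for 72 h. MTT (5 mg/mL stock in PBS) was given for 4 h, then medium was removed and DMSO added. IC50 came from nonlinear regression (log inhibitor vs response).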

The next assay concerns A-431. The assay is described as follows: Antiproliferative activity against human A431 cells expressing wild type EGFR assessed as cell growth inhibition measured after 72 hrs by MTT assay. In kind it is functional, cell-based. To be noted: A-431, 72 h. In a few lines:
as §2

The subject of assay [8] is Protein cereblon/Epidermal growth factor receptor (Homo sapiens), P00533+Q96SW2 [UNDEFINED MUTATION]. Description: Protac activity at CRBN/EGFR del19 mutant in human HCC827 cells assessed as induction of EGFR degradation at 0.033 uM pretreated with ubiquitination inhibitor, MLN4924 for 2 hrs followed by incubation with compound for 24 hrs by Western blot analysis. In kind it is cell-based.

The test system is the same in assay [9]. The assay is described as follows: Protac activity at CRBN/EGFR del19 mutant in human HCC827 cells assessed as induction of EGFR degradation at 0.033 uM pretreated with autophagy inhibitor, chloroquine for 2 hrs followed by incubation with compound for 24 hrs by Western blot analysis. The class given is cell-based.
For assay [10] the test system is unchanged. Description: Protac activity at CRBN/EGFR del19 mutant in human HCC827 cells assessed as induction of EGFR degradation at 33 nM by Western blot analysis. The class given is cell-based. The conditions noted are these: time 12-72 hrs, TDE = time-dependent effect. Put shortly:
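Time course in HCC827 cells at 33 nM, with protein harvested at each stated time point. EGFR^del19 detected by Western blot.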

The test system is the same in assay [11]. Description: Protac activity at CRBN/EGFR del19 mutant in human HCC827 cells assessed as induction of EGFR degradation at 333 nM measured after 24 hrs by Western blot analysis. The class given is cell-based. In a few lines:
as §1

Assay [12] has the same test system. The assay is described as follows: Protac activity at CRBN/EGFR del19 mutant in human HCC827 cells assessed as induction of EGFR degradation at 33 nM incubated for 24 hrs measured following compound wash-out for 24 to 48 hrs by Western blot analysis. The class given is cell-based. In a few lines: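 HCC827 cells (RPMI-1640, 10% heat-inactivated FBS, 1% sodium pyruvate, 1% glutamine, 37 °C, 5% CO₂) treated at 33 nM for 24 h. Medium then replaced with compound-free medium, and protein harvested at the stated times. EGFR read by Western blot; n = 2.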

For assay [13], the target named is von Hippel-Lindau disease tumor suppressor/Epidermal growth factor receptor (Homo sapiens, UniProt P00533+P40337). The assay is described as follows: Protac activity at VHL/EGFR del19 mutant in human HCC827 cells assessed as induction of EGFR degradation measured after 24 hrs by Western blot analysis. The class given is cell-based. Put shortly: as §1
Sequence of von Hippel-Lindau disease tumor suppressor/Epidermal growth factor receptor (P00533 whole entry, looked up, stated change not applied): as the sequence (P00533 whole entry, looked up, stated change not applied) above
Sequence of von Hippel-Lindau disease tumor suppressor/Epidermal growth factor receptor (P40337 whole entry, looked up, stated change not applied): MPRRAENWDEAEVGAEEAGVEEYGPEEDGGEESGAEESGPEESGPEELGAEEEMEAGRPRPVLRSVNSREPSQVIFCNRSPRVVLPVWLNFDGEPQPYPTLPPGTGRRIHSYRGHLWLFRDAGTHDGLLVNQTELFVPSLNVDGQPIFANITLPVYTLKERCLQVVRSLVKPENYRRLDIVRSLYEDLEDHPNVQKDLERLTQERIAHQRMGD

Here are results for two compounds from ChEMBL document CHEMBL4706553, “Discovery of potent small molecule PROTACs targeting mutant EGFR” (Eur J Med Chem, 2020).

Active and inactive are the calls of the source.

Broadly, the IC50 is the midpoint of a concentration-inhibition curve. For orientation: DC50 means the concentration at which degradation of the target reaches its halfway point. Take `CN(CCOCCOCCOCCN1CCN(c2ccc(Nc3ncc4nc(Nc5ccccc5)n(C5CCCC5)c4n3)cc2)CC1)CC(=O)Nc1cccc2c1CN(C1CCC(=O)NC1=O)C2=O` (configuration not stated): the outcome in assay [1] and in [3] was Active. The IC50 in the assay on NCI-H1975 was 3180 nM; in the assay on HepG2 it was above 5000 nM; with HCC827 it was 2 nM; with A-431, 1860 nM. Also, the result in [2], in [5], in [6], in assay [8], in [9] and in [11] was inactive. Further, in assay [12], the result was inactive. In addition, the Emax in [4] was 82%. In addition, the DC50 in assay [7] is 1.91 nM. For the same compound, the Activity result in assay [10] is “Tde”.

Regarding `COc1cc2ncnc(Nc3ccc(F)c(Cl)c3)c2cc1OCCCCCOCCOCCC(=O)N[C@H](C(=O)N1C[C@H](O)C[C@H]1C(=O)NCc1ccc(-c2scnc2C)cc1)C(C)(C)C`, the DC50 in assay [13] was found to be 11.7 nM.
